Results reported in ChEMBL document CHEMBL1806494, “Synthesis and biological evaluation of potential 5-HT(7) receptor PET radiotracers” (Eur J Med Chem, 2011).
Calls of active or inactive are those of the source. The rule behind the calls is not given here.

How the values were obtained:
[1] = molecular target: T1, 5-hydroxytryptamine receptor 7 (Homo sapiens, UniProt P34969); experiment: Binding affinity to 5HT7 receptor
[2] = molecular target: T1, 5-hydroxytryptamine receptor 7; experiment: Binding affinity to recombinant human 5HT7 receptor expressed in CHO cells by competitive binding assay; assay type: cell-based
In short: (§1)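 Cell-based functional assay on human recombinant receptors expressed in CHO cells. Test compound inhibition of the control specific agonist response was measured over a concentration range. Concentration-response curves were built from mean replicate values and fitted with the Hill equation by non-linear regression to give IC50, reported as KB.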

[3] = molecular target: T2, 5-hydroxytryptamine receptor 1A (Homo sapiens) (UniProt P08908); experiment: Binding affinity to recombinant human 5HT1A receptor expressed in CHO cells by competitive binding assay; assay type: cell-based; in short: as §1
T2 sequence (whole entry): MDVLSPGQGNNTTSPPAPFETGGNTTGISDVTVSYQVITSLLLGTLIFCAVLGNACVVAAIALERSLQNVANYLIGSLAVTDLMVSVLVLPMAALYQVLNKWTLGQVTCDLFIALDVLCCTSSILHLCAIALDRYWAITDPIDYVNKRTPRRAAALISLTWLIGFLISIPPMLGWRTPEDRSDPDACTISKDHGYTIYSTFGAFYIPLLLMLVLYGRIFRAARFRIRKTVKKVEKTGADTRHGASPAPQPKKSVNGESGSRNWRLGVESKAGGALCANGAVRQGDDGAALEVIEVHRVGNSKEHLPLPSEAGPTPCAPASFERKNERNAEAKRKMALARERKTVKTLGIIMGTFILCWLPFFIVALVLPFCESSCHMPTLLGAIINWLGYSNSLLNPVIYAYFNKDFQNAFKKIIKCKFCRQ

[4] = molecular target: 5-hydroxytryptamine receptor 7 (Rattus norvegicus) (UniProt P32305); experiment: Binding affinity to 5HT7 receptor in Sprague-Dawley rat hippocampus at 1 uCi/ml after 20 mins by semi-quantitative autoradiography in presence of 10 to 100 nM of 5HT7 receptor antagonist SB269970; assay type: tissue-based; settings: tested as the 18F-labelled form
5-hydroxytryptamine receptor 7 (Rattus norvegicus), sequence (P32305 whole entry): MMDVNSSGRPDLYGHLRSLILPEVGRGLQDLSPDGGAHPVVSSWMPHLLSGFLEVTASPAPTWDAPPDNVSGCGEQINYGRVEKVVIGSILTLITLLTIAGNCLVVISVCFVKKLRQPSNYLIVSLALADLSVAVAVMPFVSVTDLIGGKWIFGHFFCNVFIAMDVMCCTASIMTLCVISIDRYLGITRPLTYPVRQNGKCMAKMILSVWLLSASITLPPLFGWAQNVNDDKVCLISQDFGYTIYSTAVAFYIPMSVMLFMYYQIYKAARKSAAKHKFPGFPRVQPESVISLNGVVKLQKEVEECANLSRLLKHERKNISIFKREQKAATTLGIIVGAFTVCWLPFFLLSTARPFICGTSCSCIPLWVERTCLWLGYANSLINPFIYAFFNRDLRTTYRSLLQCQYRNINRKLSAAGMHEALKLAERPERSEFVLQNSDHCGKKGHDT
In short: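 Coronal rat brain sections (30 µm, cut through hippocampus and cerebellum, stored at -80 °C) brought to ambient temperature, incubated 20 min in Tris phosphate-buffered saline (138 mM NaCl, 2.7 mM KCl, pH 7.6) with 37 kBq/ml [18F]radiotracer, alone or with SB269970 (10 nM, 100 nM or 1 µM). Rinsed 90 s in cold buffer (4 °C), then 90 s in cold water, dried, and exposed to a phosphor imaging plate for 60 min. Hippocampal binding read semi-quantitatively, in triplicate.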

[5] = molecular target: 5-hydroxytryptamine receptor 6 (Homo sapiens) (UniProt P50406); experiment: Binding affinity to recombinant human 5HT6 receptor expressed in CHO cells by competitive binding assay; assay type: cell-based; in short: as §1
5-hydroxytryptamine receptor 6 (Homo sapiens), sequence (P50406 whole entry): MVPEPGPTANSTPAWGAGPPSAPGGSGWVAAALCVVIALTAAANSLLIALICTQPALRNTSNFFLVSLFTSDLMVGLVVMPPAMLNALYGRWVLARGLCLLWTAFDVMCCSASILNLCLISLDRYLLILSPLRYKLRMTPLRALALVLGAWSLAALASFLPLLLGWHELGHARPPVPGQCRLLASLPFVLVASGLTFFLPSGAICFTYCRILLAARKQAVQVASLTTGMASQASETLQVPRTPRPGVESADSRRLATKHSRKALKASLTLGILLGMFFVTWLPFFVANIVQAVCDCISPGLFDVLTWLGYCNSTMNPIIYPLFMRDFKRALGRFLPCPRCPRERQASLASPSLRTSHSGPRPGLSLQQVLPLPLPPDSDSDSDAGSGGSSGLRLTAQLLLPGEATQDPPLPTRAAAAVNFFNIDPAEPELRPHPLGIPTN

T1 sequence (P34969 whole entry): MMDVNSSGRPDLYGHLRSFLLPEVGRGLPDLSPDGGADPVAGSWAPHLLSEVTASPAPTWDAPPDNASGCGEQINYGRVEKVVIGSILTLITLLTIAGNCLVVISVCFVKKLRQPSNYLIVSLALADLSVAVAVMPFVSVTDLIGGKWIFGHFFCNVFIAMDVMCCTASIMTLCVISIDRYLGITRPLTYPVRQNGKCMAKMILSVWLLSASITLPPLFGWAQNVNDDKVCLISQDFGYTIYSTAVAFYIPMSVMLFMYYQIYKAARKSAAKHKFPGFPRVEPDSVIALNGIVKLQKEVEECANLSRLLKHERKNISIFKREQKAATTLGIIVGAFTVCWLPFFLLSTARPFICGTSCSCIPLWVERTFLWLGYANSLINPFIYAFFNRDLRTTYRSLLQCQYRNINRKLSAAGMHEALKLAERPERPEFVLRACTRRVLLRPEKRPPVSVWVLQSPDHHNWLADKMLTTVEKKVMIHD

Ki [1]	Kb [2]	Kb [3]	Activity [4]	Kb [5]	SMILES
9.7 nM					[11CH3]N1C(=O)C2(CCCCN3CCc4sccc4C3)CCCc3cccc1c32 (configuration not stated)
	1.6 nM	> 10 µM	Active	> 10 µM	COc1ccccc1N1CCN(CC[C@H]2CCCN2S(=O)(=O)c2ccccc2F)CC1
	14 nM	> 10 µM	inactive	> 10 µM	CC1CCN(CC[C@H]2CCCN2S(=O)(=O)c2ccc(F)cc2)CC1
	4.8 nM	> 10 µM	Active	> 10 µM	COc1ccccc1N1CCN(CC[C@H]2CCCN2S(=O)(=O)c2ccc(F)cc2)CC1
	8.4 nM	> 10 µM	inactive	> 10 µM	CC1CCN(CC[C@H]2CCCN2S(=O)(=O)c2ccccc2F)CC1
